Test: Phase I dose-escalation study: safety, adverse events
Format: in vivo, human
How it was run: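 Oral test compound was given once daily in 28-day cycles after a 7-day single-dose run-in, in Japanese and Hong Kong/Taiwan groups escalated separately. Toxicity was graded by CTCAE v3.0 using laboratory tests, physical examination, vital signs, weight and periodic ECG. DLTs were grade 3–4 events over the run-in plus cycle 1. MTD was set by an adaptive Bayesian logistic regression model with overdose control.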

[1] = group 2, 400 mg q.d. (n = 12), All grades
[2] = group 2, 400 mg q.d. (n = 12), Grade 3
[3] = group 2, 400 mg q.d. (n = 12), Grade 4
[4] = group 2, 600 mg q.d. (n = 8), All grades
[5] = group 2, 600 mg q.d. (n = 8), Grade 3
[6] = group 2, 600 mg q.d. (n = 8), Grade 4
[7] = group 2, 800 mg q.d. (n = 4), All grades
[8] = group 2, 800 mg q.d. (n = 4), Grade 3
[9] = group 2, 800 mg q.d. (n = 4), Grade 4
[10] = group 2, All patients (n = 24), All grades
[11] = group 2, All patients (n = 24), Grade 3
[12] = group 2, All patients (n = 24), Grade 4

Cc1c(C(=O)Nc2ccc(N3C[C@@H](C)O[C@@H](C)C3)nc2)cccc1-c1ccc(OC(F)(F)F)cc1 [Sonidegib]
Dysgeusia (drug-related adverse event) [1]: 2 (17) n (%) | Fatigue (drug-related adverse event) [1]: 4 (33) n (%) | Hepatic function abnormal (drug-related adverse event) [1]: 2 (17) n (%) | Muscular weakness (drug-related adverse event) [1]: 0 (0) n (%) | Myalgia (drug-related adverse event) [1]: 2 (17) n (%) | Nausea (drug-related adverse event) [1]: 0 (0) n (%) | Pyrexia (drug-related adverse event) [1]: 0 (0) n (%) | Vomiting (drug-related adverse event) [1]: 0 (0) n (%) | Blood creatine kinase increased (drug-related adverse event) [2]: 1 (8) n (%) | Decreased appetite (drug-related adverse event) [2]: 0 (0) n (%) | Diarrhea (drug-related adverse event) [2]: 0 (0) n (%) | Dizziness (drug-related adverse event) [2]: 0 (0) n (%) | Dysgeusia (drug-related adverse event) [2]: 0 (0) n (%) | Fatigue (drug-related adverse event) [2]: 0 (0) n (%) | Hepatic function abnormal (drug-related adverse event) [2]: 0 (0) n (%) | Muscular weakness (drug-related adverse event) [2]: 0 (0) n (%) | Myalgia (drug-related adverse event) [2]: 0 (0) n (%) | Nausea (drug-related adverse event) [2]: 0 (0) n (%) | Pyrexia (drug-related adverse event) [2]: 0 (0) n (%) | Vomiting (drug-related adverse event) [2]: 0 (0) n (%) | Blood creatine kinase increased (drug-related adverse event) [3]: 1 (8) n (%) | Decreased appetite (drug-related adverse event) [3]: 0 (0) n (%) | Diarrhea (drug-related adverse event) [3]: 0 (0) n (%) | Dizziness (drug-related adverse event) [3]: 0 (0) n (%) | Dysgeusia (drug-related adverse event) [3]: 0 (0) n (%) | Fatigue (drug-related adverse event) [3]: 0 (0) n (%) | Hepatic function abnormal (drug-related adverse event) [3]: 0 (0) n (%) | Muscular weakness (drug-related adverse event) [3]: 0 (0) n (%) | Myalgia (drug-related adverse event) [3]: 0 (0) n (%) | Nausea (drug-related adverse event) [3]: 0 (0) n (%) | Pyrexia (drug-related adverse event) [3]: 0 (0) n (%) | Vomiting (drug-related adverse event) [3]: 0 (0) n (%) | Blood creatine kinase increased (drug-related adverse event) [4]: 3 (38) n (%) | Decreased appetite (drug-related adverse event) [4]: 3 (38) n (%) | Diarrhea (drug-related adverse event) [4]: 1 (13) n (%) | Dizziness (drug-related adverse event) [4]: 1 (13) n (%) | Dysgeusia (drug-related adverse event) [4]: 3 (38) n (%) | Fatigue (drug-related adverse event) [4]: 1 (13) n (%) | Hepatic function abnormal (drug-related adverse event) [4]: 2 (25) n (%) | Muscular weakness (drug-related adverse event) [4]: 1 (13) n (%) | Myalgia (drug-related adverse event) [4]: 3 (38) n (%) | Nausea (drug-related adverse event) [4]: 3 (38) n (%) | Pyrexia (drug-related adverse event) [4]: 1 (13) n (%) | Vomiting (drug-related adverse event) [4]: 2 (25) n (%) | Blood creatine kinase increased (drug-related adverse event) [5]: 0 (0) n (%) | Decreased appetite (drug-related adverse event) [5]: 0 (0) n (%) | Diarrhea (drug-related adverse event) [5]: 0 (0) n (%) | Dizziness (drug-related adverse event) [5]: 0 (0) n (%) | Dysgeusia (drug-related adverse event) [5]: 0 (0) n (%) | Fatigue (drug-related adverse event) [5]: 0 (0) n (%) | Hepatic function abnormal (drug-related adverse event) [5]: 1 (13) n (%) | Muscular weakness (drug-related adverse event) [5]: 0 (0) n (%) | Myalgia (drug-related adverse event) [5]: 1 (13) n (%) | Nausea (drug-related adverse event) [5]: 0 (0) n (%) | Pyrexia (drug-related adverse event) [5]: 0 (0) n (%) | Vomiting (drug-related adverse event) [5]: 0 (0) n (%) | Blood creatine kinase increased (drug-related adverse event) [6]: 1 (13) n (%) | Decreased appetite (drug-related adverse event) [6]: 0 (0) n (%) | Diarrhea (drug-related adverse event) [6]: 0 (0) n (%) | Dizziness (drug-related adverse event) [6]: 0 (0) n (%) | Dysgeusia (drug-related adverse event) [6]: 0 (0) n (%) | Fatigue (drug-related adverse event) [6]: 0 (0) n (%) | Hepatic function abnormal (drug-related adverse event) [6]: 0 (0) n (%) | Muscular weakness (drug-related adverse event) [6]: 0 (0) n (%) | Myalgia (drug-related adverse event) [6]: 0 (0) n (%) | Nausea (drug-related adverse event) [6]: 0 (0) n (%) | Pyrexia (drug-related adverse event) [6]: 0 (0) n (%) | Vomiting (drug-related adverse event) [6]: 0 (0) n (%) | DLT in cycle 1 (creatine kinase elevation) (group 2, 800 mg): single DLT | Blood creatine kinase increased (drug-related adverse event) [7]: 3 (75) n (%) | Decreased appetite (drug-related adverse event) [7]: 2 (50) n (%) | Diarrhea (drug-related adverse event) [7]: 1 (25) n (%) | Dizziness (drug-related adverse event) [7]: 1 (25) n (%) | Dysgeusia (drug-related adverse event) [7]: 1 (25) n (%) | Fatigue (drug-related adverse event) [7]: 3 (75) n (%) | Hepatic function abnormal (drug-related adverse event) [7]: 3 (75) n (%) | Muscular weakness (drug-related adverse event) [7]: 3 (75) n (%) | Myalgia (drug-related adverse event) [7]: 3 (75) n (%) | Nausea (drug-related adverse event) [7]: 2 (50) n (%) | Pyrexia (drug-related adverse event) [7]: 1 (25) n (%) | Vomiting (drug-related adverse event) [7]: 1 (25) n (%) | Blood creatine kinase increased (drug-related adverse event) [8]: 0 (0) n (%) | Decreased appetite (drug-related adverse event) [8]: 1 (25) n (%) | Diarrhea (drug-related adverse event) [8]: 0 (0) n (%) | Dizziness (drug-related adverse event) [8]: 0 (0) n (%) | Dysgeusia (drug-related adverse event) [8]: 0 (0) n (%) | Fatigue (drug-related adverse event) [8]: 2 (50) n (%) | Hepatic function abnormal (drug-related adverse event) [8]: 2 (50) n (%) | Muscular weakness (drug-related adverse event) [8]: 2 (50) n (%) | Myalgia (drug-related adverse event) [8]: 1 (25) n (%) | Nausea (drug-related adverse event) [8]: 0 (0) n (%) | Pyrexia (drug-related adverse event) [8]: 0 (0) n (%) | Vomiting (drug-related adverse event) [8]: 0 (0) n (%) | Blood creatine kinase increased (drug-related adverse event) [9]: 2 (50) n (%) | Decreased appetite (drug-related adverse event) [9]: 0 (0) n (%) | Diarrhea (drug-related adverse event) [9]: 0 (0) n (%) | Dizziness (drug-related adverse event) [9]: 0 (0) n (%) | Dysgeusia (drug-related adverse event) [9]: 0 (0) n (%) | Fatigue (drug-related adverse event) [9]: 0 (0) n (%) | Hepatic function abnormal (drug-related adverse event) [9]: 0 (0) n (%) | Muscular weakness (drug-related adverse event) [9]: 0 (0) n (%) | Myalgia (drug-related adverse event) [9]: 0 (0) n (%) | Nausea (drug-related adverse event) [9]: 0 (0) n (%) | Pyrexia (drug-related adverse event) [9]: 0 (0) n (%) | Vomiting (drug-related adverse event) [9]: 0 (0) n (%) | Blood creatine kinase increased (drug-related adverse event) [10]: 12 (50) n (%) | Decreased appetite (drug-related adverse event) [10]: 5 (21) n (%) | Diarrhea (drug-related adverse event) [10]: 2 (8) n (%) | Dizziness (drug-related adverse event) [10]: 2 (8) n (%) | Dysgeusia (drug-related adverse event) [10]: 6 (25) n (%) | Fatigue (drug-related adverse event) [10]: 8 (33) n (%) | Hepatic function abnormal (drug-related adverse event) [10]: 7 (29) n (%) | Muscular weakness (drug-related adverse event) [10]: 4 (17) n (%) | Myalgia (drug-related adverse event) [10]: 8 (33) n (%) | Nausea (drug-related adverse event) [10]: 5 (21) n (%) | Pyrexia (drug-related adverse event) [10]: 2 (8) n (%) | Vomiting (drug-related adverse event) [10]: 3 (13) n (%) | Blood creatine kinase increased (drug-related adverse event) [11]: 1 (4) n (%) | Decreased appetite (drug-related adverse event) [11]: 1 (4) n (%) | Diarrhea (drug-related adverse event) [11]: 0 (0) n (%) | Dizziness (drug-related adverse event) [11]: 0 (0) n (%) | Dysgeusia (drug-related adverse event) [11]: 0 (0) n (%) | Fatigue (drug-related adverse event) [11]: 2 (8) n (%) | Hepatic function abnormal (drug-related adverse event) [11]: 3 (13) n (%) | Muscular weakness (drug-related adverse event) [11]: 2 (8) n (%) | Myalgia (drug-related adverse event) [11]: 2 (8) n (%) | Nausea (drug-related adverse event) [11]: 0 (0) n (%) | Pyrexia (drug-related adverse event) [11]: 0 (0) n (%) | Vomiting (drug-related adverse event) [11]: 0 (0) n (%) | Blood creatine kinase increased (drug-related adverse event) [12]: 4 (17) n (%) | Decreased appetite (drug-related adverse event) [12]: 0 (0) n (%) | Diarrhea (drug-related adverse event) [12]: 0 (0) n (%) | Dizziness (drug-related adverse event) [12]: 0 (0) n (%) | Dysgeusia (drug-related adverse event) [12]: 0 (0) n (%) | Fatigue (drug-related adverse event) [12]: 0 (0) n (%) | Hepatic function abnormal (drug-related adverse event) [12]: 0 (0) n (%) | Muscular weakness (drug-related adverse event) [12]: 0 (0) n (%) | Myalgia (drug-related adverse event) [12]: 0 (0) n (%) | Nausea (drug-related adverse event) [12]: 0 (0) n (%) | Pyrexia (drug-related adverse event) [12]: 0 (0) n (%) | Vomiting (drug-related adverse event) [12]: 0 (0) n (%) | Maximum tolerated dose (MTD) (group 2, Bayesian logistic regression model, all grade 3 or 4 blood CK elevation incidents): 600 mg q.d. | Drug-related AE: abnormal hepatic function (group 2, all doses): 29% | Drug-related AE: fatigue (group 2, all doses): 33% | Drug-related AE: increase in CK levels (group 2, all doses): 50% | Drug-related AE: myalgia (group 2, all doses): 33% | Patients with at least one AE suspected to be related to sonidegib (group 2, n = 18): 75% | Patients with SAEs that led to drug discontinuation (in each group): four | Time to recovery of CK after interruption of drug (most cases): 1 month | Renal impairment or renal failure (patients with grade 3 or 4 CK elevation and high blood myoglobin): no patients experienced renal impairment or renal failure | CK re-elevation after restart with a 200 mg dose (three patients at 400 mg interrupted for grade 3 CK elevation): not observed
